Published values from different studies.
Nectin-4: Nectin-4 (Homo sapiens, UniProt Q96NY8)
PFF0160c E182D: Dihydroorotate dehydrogenase (quinone), mitochondrial (PFF0160c, Plasmodium falciparum, UniProt Q08210, E182D)
SIGMAR1: Sigma non-opioid intracellular receptor 1 (SIGMAR1, Homo sapiens, UniProt Q99720)
PFF0160c: Dihydroorotate dehydrogenase (quinone), mitochondrial (PFF0160c, Plasmodium falciparum, UniProt Q08210)

SMILES	target	assay	endpoint	value
CCCC[C@@H]1NC(=O)[C@H](Cc2ccc(O)cc2)NC(=O)[C@@H]2CCCN2C(=O)[C@H](CC(=O)O)NC(=O)[C@H](C)NC(=O)[C@H](Cc2ccccc2)NC(=O)[C@@H]2CSCCC(=O)N3CN(CN(C3)C(=O)CCSC[C@@H](C(=O)N[C@@H](C)C(N)=O)NC1=O)C(=O)CCSC[C@H](NC(=O)[C@H](C)NC(C)=O)C(=O)N[C@@H]([C@@H](C)CC)C(=O)N[C@@H](CCC(=O)O)C(=O)N[C@@H](CCC(=O)O)C(=O)N[C@H](CCCCNC(=O)CCc1cn(CCOCCOCCOCCOCCOCCC(=O)N[C@H]3CSCCC(=O)N4CN5CN(C4)C(=O)CCSC[C@H](NC(=O)[C@@H](CC(=O)O)NC(=O)[C@H](Cc4cccc6ccccc46)NC(=O)[C@@H]4CCCN4C3=O)C(=O)N[C@@H](CCSC)C(=O)N[C@@H](CCCCNC(=N)N)C(=O)N[C@@H](CC(=O)O)C(=O)N[C@@H](Cc3c[nH]c4ccccc34)C(=O)N[C@@H](CO)C(=O)N[C@@H]([C@@H](C)O)C(=O)N3CCC[C@H]3C(=O)N3C[C@H](O)C[C@H]3C(=O)N[C@@H](Cc3c[nH]c4ccccc34)C(=O)N[C@H](C(N)=O)CSCCC5=O)nn1)C(=O)N[C@@H](CCC(N)=O)C(=O)N[C@@H](Cc1ccc(O)cc1)C(=O)N2	Nectin-4	binding, SPR	Kd	2.2 nM
Cc1cc(F)ccc1NS(=O)(=O)c1ccc(-c2ccoc2)s1	PFF0160c E182D	enzyme activity, inhibitor, absorbance	IC50	> 10000 nM
Cc1cccc(CN2CCN(C(c3ccccc3)c3ccc(Cl)cc3)CC2)c1 (stereo not drawn)	SIGMAR1	ligand displacement, radioligand	Ki	1250 nM
N[C@@H](C[C@]1(C(=O)O)C[C@H]2OC[C@@H](O)[C@@H](O)[C@H]2O1)C(=O)O	Glutamate receptor ionotropic, kainate 2 (Grik2, Rattus norvegicus, UniProt P42260, A518T)	ligand displacement, radioligand	Ki	61 nM
Cc1cc(Nc2ccc3c(c2)CCC3)n2ncnc2n1	PFF0160c	enzyme activity, inhibitor, absorbance	IC50	695 nM
CCCC[C@@H]1NC(=O)[C@H](Cc2ccc(O)cc2)NC(=O)[C@@H]2CCCN2C(=O)[C@H](CC(=O)O)NC(=O)[C@H](C)NC(=O)[C@H](Cc2ccccc2)NC(=O)[C@@H]2CSCCC(=O)N3CN(CN(C3)C(=O)CCSC[C@@H](C(N)=O)NC1=O)C(=O)CCSCCC(=O)N[C@@H](CC(C)(C)C)C(=O)N1CCC[C@H]1C(=O)N[C@@H](CCC(=O)O)C(=O)N[C@H](CCCCNC(=O)CCc1cn(CCOCCOCCOCCN(CCOCCOCCOCCC(=O)N[C@H]3CSCCC(=O)N4CN5CN(C4)C(=O)CCSC[C@H](NC(=O)[C@@H](CC(=O)O)NC(=O)[C@H](Cc4cccc6ccccc46)NC(=O)[C@@H]4CCCN4C3=O)C(=O)N[C@@H](CCSC)C(=O)N[C@@H](CCCCNC(=N)N)C(=O)N[C@@H](CC(=O)O)C(=O)N[C@@H](Cc3c[nH]c4ccccc34)C(=O)N[C@@H](CO)C(=O)N[C@@H]([C@@H](C)O)C(=O)N3CCC[C@H]3C(=O)N3C[C@H](O)C[C@H]3C(=O)N[C@@H](Cc3c[nH]c4ccccc34)C(=O)N[C@H](C(N)=O)CSCCC5=O)CCOCCOCCOCCn3cc(CCC(=O)NCCCC[C@H]4NC(=O)[C@H](CCC(=O)O)NC(=O)[C@@H]5CCCN5C(=O)[C@H](CC(C)(C)C)NC(=O)CCSCCC(=O)N5CN6CN(C5)C(=O)CCSC[C@H](NC(=O)[C@H](Cc5ccc(O)cc5)NC(=O)[C@@H]5CCCN5C4=O)C(=O)N[C@@H](Cc4ccccc4)C(=O)N[C@@H](C)C(=O)N[C@@H](CC(=O)O)C(=O)N4CCC[C@H]4C(=O)N[C@@H](Cc4ccc(O)cc4)C(=O)N[C@@H](CCCC)C(=O)N[C@H](C(N)=O)CSCCC6=O)nn3)nn1)C(=O)N1CCC[C@H]1C(=O)N[C@@H](Cc1ccc(O)cc1)C(=O)N2	Nectin-4	binding, SPR	Kd	2.3 nM
CN1CCN(C2=Nc3cc(Cl)ccc3Nc3ccccc32)CC1	SIGMAR1	ligand displacement, radioligand	Ki	> 10000 nM
O=C(c1ccc(F)cc1)C1CCN(C2Cc3ccccc3CC2O)CC1 (single isomer, unassigned; (-))	Vesicular acetylcholine transporter (SLC18A3, Homo sapiens, UniProt Q16572)	ligand displacement, radioligand	Ki	24.7 nM
COc1nc(NCC(C)C)nc(Oc2ccc(=O)n(Cc3ccccc3)n2)n1	PFF0160c E182D	enzyme activity, inhibitor, absorbance	IC50	4640 nM
Cc1cc2c(s1)Nc1ccccc1N=C2N1CCN(C)CC1	SIGMAR1	ligand displacement, radioligand	Ki	> 10000 nM
Cc1cc(NC(=O)c2cc(S(=O)(=O)N3CCCCC3)ccc2C)no1	PFF0160c	enzyme activity, inhibitor, absorbance	IC50	1700 nM
CCCC[C@@H]1NC(=O)[C@H](Cc2ccc(O)cc2)NC(=O)[C@@H]2CCCN2C(=O)[C@H](CC(=O)O)NC(=O)[C@H](C)NC(=O)[C@H](Cc2ccccc2)NC(=O)[C@@H]2CSCCC(=O)N3CN(CN(C3)C(=O)CCSC[C@H](NC(C)=O)C(=O)N[C@@H](CC(C)(C)C)C(=O)N3CCC[C@H]3C(=O)N[C@@H](CCC(=O)O)C(=O)N[C@H](CCCCNC(=O)CCc3cn(CCOCCOCCOCCOCCOCCC(=O)N[C@H]4CSCCC(=O)N5CN6CN(C5)C(=O)CCSC[C@H](NC(=O)[C@@H](CC(=O)O)NC(=O)[C@H](Cc5cccc7ccccc57)NC(=O)[C@@H]5CCCN5C4=O)C(=O)N[C@@H](CCSC)C(=O)N[C@@H](CCCCNC(=N)N)C(=O)N[C@@H](CC(=O)O)C(=O)N[C@@H](Cc4c[nH]c5ccccc45)C(=O)N[C@@H](CO)C(=O)N[C@@H]([C@@H](C)O)C(=O)N4CCC[C@H]4C(=O)N4C[C@H](O)C[C@H]4C(=O)N[C@@H](Cc4c[nH]c5ccccc45)C(=O)N[C@H](C(N)=O)CSCCC6=O)nn3)C(=O)N3CCC[C@H]3C(=O)N[C@@H](Cc3ccc(O)cc3)C(=O)N2)C(=O)CCSCCNC1=O	Nectin-4	binding, SPR	Kd	1.6 nM
